Measured values from ChEMBL document CHEMBL5724801, “EUbOPEN Chemogenomics Library - Multiplex” (2024).
“And” between values parts separate entries of the source, which are not always exact repeats. Identical values can stand only once.

Tested on: HEK-293T
Assay: Multiplex assay against HEK293T
Type: toxicity, cell-based
Details: human
In short: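 Per cents of healthy-nucleus cells form the tubulin, mitochondrial-mass and membrane-permeability phenotype values. Live cells were stained at seeding with Hoechst33342, BioTracker Green Microtubule Cytoskeleton Dye, MitoTracker Red and Annexin V Alexa Fluor 680. After compound addition they were imaged on a CQ1 microscope at 37°C and 5% CO2, and CellPathfinder machine-learning gating split them into Hoechst high-intensity objects or normal cells, normal cells into healthy, pyknosed or fragmented nuclei, and pyknosed cells into mitotic or apoptotic.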

[1] = 12 h, 1 µM, compound concentration 1 uM
[2] = 12 h, 10 µM, compound concentration 10 uM
[3] = 24 h, 1 µM, compound concentration 1 uM
[4] = 24 h, 10 µM, compound concentration 10 uM
[5] = 48 h, 1 µM, compound concentration 1 uM
[6] = 48 h, 10 µM, compound concentration 10 uM

Br.CS(=O)(=O)Nc1c(O)ccc2c1CCCC2C1=NCCN1 (configuration not stated)
Population Apoptotic (%) [1]: 40% and 43% | Population Fragmented Nuclei (%) [1]: 7% and 5% | Population Healthy Nuclei (%) [1]: 80% and 81% | Population Hoechst High Intensity Objects (%) [1]: 5% and 8% | Population Membrane Permeable-Phenotype (%) [1]: 0% | Population Mitochondria Different-Phenotype (%) [1]: 45% and 52% | Population Mitotic Cells (%) [1]: 59% and 56% | Population Normal (%) [1]: 94% and 91% | Population Pyknosed Nuclei (%) [1]: 12% | Population Tubulin-Different-Phenotype (%) [1]: 26% and 18% | Total Cell Count [1]: 407 and 334 | Population Apoptotic (%) [2]: 48% and 55% | Population Fragmented Nuclei (%) [2]: 8% and 6% | Population Healthy Nuclei (%) [2]: 76% and 79% | Population Hoechst High Intensity Objects (%) [2]: 12% and 14% | Population Membrane Permeable-Phenotype (%) [2]: 0% | Population Mitochondria Different-Phenotype (%) [2]: 60% and 67% | Population Mitotic Cells (%) [2]: 52% and 44% | Population Normal (%) [2]: 87% and 85% | Population Pyknosed Nuclei (%) [2]: 14% | Population Tubulin-Different-Phenotype (%) [2]: 33% and 26% | Total Cell Count [2]: 381 and 292 | Population Apoptotic (%) [3]: 38% and 55% | Population Fragmented Nuclei (%) [3]: 10% and 6% | Population Healthy Nuclei (%) [3]: 79% and 80% | Population Hoechst High Intensity Objects (%) [3]: 5% and 8% | Population Membrane Permeable-Phenotype (%) [3]: 1% and 0% | Population Mitochondria Different-Phenotype (%) [3]: 34% and 41% | Population Mitotic Cells (%) [3]: 61% and 44% | Population Normal (%) [3]: 94% and 91% | Population Pyknosed Nuclei (%) [3]: 10% and 13% | Population Tubulin-Different-Phenotype (%) [3]: 21% and 17% | Total Cell Count [3]: 549 and 387 | Population Apoptotic (%) [4]: 30% and 34% | Population Fragmented Nuclei (%) [4]: 11% | Population Healthy Nuclei (%) [4]: 75% and 77% | Population Hoechst High Intensity Objects (%) [4]: 6% and 11% | Population Membrane Permeable-Phenotype (%) [4]: 0% | Population Mitochondria Different-Phenotype (%) [4]: 40% and 46% | Population Mitotic Cells (%) [4]: 69% and 65% | Population Normal (%) [4]: 93% and 88% | Population Pyknosed Nuclei (%) [4]: 12% and 10% | Population Tubulin-Different-Phenotype (%) [4]: 23% and 21% | Total Cell Count [4]: 451 and 377 | Population Apoptotic (%) [5]: 12% and 29% | Population Fragmented Nuclei (%) [5]: 14% and 11% | Population Healthy Nuclei (%) [5]: 78% | Population Hoechst High Intensity Objects (%) [5]: 4% and 6% | Population Membrane Permeable-Phenotype (%) [5]: 0% | Population Mitochondria Different-Phenotype (%) [5]: 20% and 22% | Population Mitotic Cells (%) [5]: 87% and 70% | Population Normal (%) [5]: 95% and 93% | Population Pyknosed Nuclei (%) [5]: 7% and 9% | Population Tubulin-Different-Phenotype (%) [5]: 14% and 12% | Total Cell Count [5]: 859 and 532 | Population Apoptotic (%) [6]: 34% and 48% | Population Fragmented Nuclei (%) [6]: 16% and 14% | Population Healthy Nuclei (%) [6]: 76% and 79% | Population Hoechst High Intensity Objects (%) [6]: 4% | Population Membrane Permeable-Phenotype (%) [6]: 1% and 0% | Population Mitochondria Different-Phenotype (%) [6]: 22% and 27% | Population Mitotic Cells (%) [6]: 65% and 51% | Population Normal (%) [6]: 95% | Population Pyknosed Nuclei (%) [6]: 6% and 5% | Population Tubulin-Different-Phenotype (%) [6]: 12% and 11% | Total Cell Count [6]: 671 and 584

CN(C)c1ccnc2sc3c(=O)n(N4CCCCCC4)cnc3c12
Population Apoptotic (%) [1]: 45% and 51% | Population Fragmented Nuclei (%) [1]: 9% and 5% | Population Healthy Nuclei (%) [1]: 76% and 82% | Population Hoechst High Intensity Objects (%) [1]: 4% and 8% | Population Membrane Permeable-Phenotype (%) [1]: 1% and 0% | Population Mitochondria Different-Phenotype (%) [1]: 50% and 67% | Population Mitotic Cells (%) [1]: 54% and 48% | Population Normal (%) [1]: 95% and 91% | Population Pyknosed Nuclei (%) [1]: 13% and 12% | Population Tubulin-Different-Phenotype (%) [1]: 43% and 25% | Total Cell Count [1]: 360 and 335 | Population Apoptotic (%) [2]: 36% and 59% | Population Fragmented Nuclei (%) [2]: 4% and 9% | Population Healthy Nuclei (%) [2]: 81% and 72% | Population Hoechst High Intensity Objects (%) [2]: 10% and 13% | Population Membrane Permeable-Phenotype (%) [2]: 0% | Population Mitochondria Different-Phenotype (%) [2]: 78% and 76% | Population Mitotic Cells (%) [2]: 63% and 40% | Population Normal (%) [2]: 89% and 86% | Population Pyknosed Nuclei (%) [2]: 14% and 17% | Population Tubulin-Different-Phenotype (%) [2]: 79% and 59% | Total Cell Count [2]: 387 and 308 | Population Apoptotic (%) [3]: 30% and 25% | Population Fragmented Nuclei (%) [3]: 10% and 7% | Population Healthy Nuclei (%) [3]: 76% and 84% | Population Hoechst High Intensity Objects (%) [3]: 4% and 5% | Population Membrane Permeable-Phenotype (%) [3]: 1% and 0% | Population Mitochondria Different-Phenotype (%) [3]: 27% and 51% | Population Mitotic Cells (%) [3]: 70% and 74% | Population Normal (%) [3]: 95% and 94% | Population Pyknosed Nuclei (%) [3]: 12% and 7% | Population Tubulin-Different-Phenotype (%) [3]: 24% and 22% | Total Cell Count [3]: 510 and 470 | Population Apoptotic (%) [4]: 42% and 66% | Population Fragmented Nuclei (%) [4]: 7% and 10% | Population Healthy Nuclei (%) [4]: 76% and 74% | Population Hoechst High Intensity Objects (%) [4]: 8% and 13% | Population Membrane Permeable-Phenotype (%) [4]: 0% | Population Mitochondria Different-Phenotype (%) [4]: 80% and 75% | Population Mitotic Cells (%) [4]: 57% and 33% | Population Normal (%) [4]: 91% and 86% | Population Pyknosed Nuclei (%) [4]: 16% and 15% | Population Tubulin-Different-Phenotype (%) [4]: 71% and 53% | Total Cell Count [4]: 428 and 359 | Population Apoptotic (%) [5]: 27% and 20% | Population Fragmented Nuclei (%) [5]: 13% and 11% | Population Healthy Nuclei (%) [5]: 78% and 82% | Population Hoechst High Intensity Objects (%) [5]: 2% and 3% | Population Membrane Permeable-Phenotype (%) [5]: 0% and 2% | Population Mitochondria Different-Phenotype (%) [5]: 23% and 31% | Population Mitotic Cells (%) [5]: 72% and 80% | Population Normal (%) [5]: 97% and 96% | Population Pyknosed Nuclei (%) [5]: 7% and 6% | Population Tubulin-Different-Phenotype (%) [5]: 14% and 15% | Total Cell Count [5]: 721 and 663 | Population Apoptotic (%) [6]: 70% and 57% | Population Fragmented Nuclei (%) [6]: 15% and 11% | Population Healthy Nuclei (%) [6]: 72% and 75% | Population Hoechst High Intensity Objects (%) [6]: 8% and 6% | Population Membrane Permeable-Phenotype (%) [6]: 0% | Population Mitochondria Different-Phenotype (%) [6]: 66% and 63% | Population Mitotic Cells (%) [6]: 29% and 42% | Population Normal (%) [6]: 91% and 93% | Population Pyknosed Nuclei (%) [6]: 12% | Population Tubulin-Different-Phenotype (%) [6]: 54% and 45% | Total Cell Count [6]: 497 and 450
